In ChEMBL document CHEMBL4725349, “Discovery of First-in-Class Protein Arginine Methyltransferase 5 (PRMT5) Degraders” (J Med Chem, 2020):
Blank lines part the entries; values can stand above or below the compound they belong to. Calls of active or inactive are those of the source. No cut-off for these calls is given here.

Experiments:
[1] = target: T1, von Hippel-Lindau disease tumor suppressor/Protein arginine N-methyltransferase 5 (Homo sapiens, UniProt O14744+P40337); experiment: Induction of VHL-mediated PRMT5 degradation in human MCF7 cells at 0.2 to 5 uM incubated for 6 days by Western blot analysis; assay type: cell-based; conditions: dose microM 0.2-5, time 6.0 day
How it was run: (§1)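 MCF-7 cells treated 6 d (0.2, 1 and 5 μM for initial screen, or indicated concentrations). RIPA lysates immunoblotted for PRMT5. Band intensity quantified by densitometry to derive DC50 and Dmax as mean ± SD from three independent experiments; screening blots representative of at least two.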
Target sequence in this assay (O14744 whole entry, looked up): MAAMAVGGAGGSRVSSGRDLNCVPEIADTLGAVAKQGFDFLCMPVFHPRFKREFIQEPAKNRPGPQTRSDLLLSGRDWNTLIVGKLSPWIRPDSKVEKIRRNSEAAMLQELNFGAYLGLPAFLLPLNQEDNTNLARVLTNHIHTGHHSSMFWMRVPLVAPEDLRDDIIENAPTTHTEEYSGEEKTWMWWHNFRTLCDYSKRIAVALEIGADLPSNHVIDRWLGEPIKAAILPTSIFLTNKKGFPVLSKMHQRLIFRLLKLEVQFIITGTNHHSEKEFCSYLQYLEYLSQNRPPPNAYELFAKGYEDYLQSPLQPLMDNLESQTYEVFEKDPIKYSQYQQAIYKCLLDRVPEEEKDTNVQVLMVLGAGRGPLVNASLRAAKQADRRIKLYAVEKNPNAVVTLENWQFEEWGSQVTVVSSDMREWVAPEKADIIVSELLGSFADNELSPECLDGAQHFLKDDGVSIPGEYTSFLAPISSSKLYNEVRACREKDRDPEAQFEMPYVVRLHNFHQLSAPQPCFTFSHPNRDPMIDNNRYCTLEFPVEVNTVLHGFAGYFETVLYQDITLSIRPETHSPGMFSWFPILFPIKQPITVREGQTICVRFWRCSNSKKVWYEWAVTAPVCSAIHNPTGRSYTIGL
Target sequence in this assay (P40337 whole entry, looked up): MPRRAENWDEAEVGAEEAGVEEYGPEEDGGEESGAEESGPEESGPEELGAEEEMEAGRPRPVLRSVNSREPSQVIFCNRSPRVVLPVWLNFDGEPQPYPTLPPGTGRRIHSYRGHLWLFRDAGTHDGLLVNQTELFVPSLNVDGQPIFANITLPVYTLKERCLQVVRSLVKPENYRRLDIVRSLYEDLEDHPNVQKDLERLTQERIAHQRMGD

[2] = tested on: MCF7; experiment: Antiproliferative activity against human MCF7 cells at 0.1 to 10 uM incubated for 6 days by CellTiter-Glo assay; assay type: functional, cell-based; conditions: dose microM 0.1-10, time 6.0 day
How it was run: (§2)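 MCF-7 in DMEM + 10% FBS at 37 °C, 5% CO2. Cells exposed to graded concentrations for 6 d, medium with compound refreshed every other day. CellTiter-Glo luminescence, expressed as viability relative to DMSO control; mean ± SD, n = 3.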

[3] = target: PRMT5/MEP50 complex (Homo sapiens, UniProt O14744); experiment: Inhibition of human PRMT5/MEP50 assessed as reduction in methyltransferase activity using histone 4 peptide as substrate in presence of [3H]SAM incubated for 30 mins; assay type: protein-complex assay
PRMT5/MEP50 complex, sequence (O14744 whole entry): as the sequence (O14744 whole entry, looked up) above
PRMT5/MEP50 complex, sequence (Q9BQA1 whole entry, further chain): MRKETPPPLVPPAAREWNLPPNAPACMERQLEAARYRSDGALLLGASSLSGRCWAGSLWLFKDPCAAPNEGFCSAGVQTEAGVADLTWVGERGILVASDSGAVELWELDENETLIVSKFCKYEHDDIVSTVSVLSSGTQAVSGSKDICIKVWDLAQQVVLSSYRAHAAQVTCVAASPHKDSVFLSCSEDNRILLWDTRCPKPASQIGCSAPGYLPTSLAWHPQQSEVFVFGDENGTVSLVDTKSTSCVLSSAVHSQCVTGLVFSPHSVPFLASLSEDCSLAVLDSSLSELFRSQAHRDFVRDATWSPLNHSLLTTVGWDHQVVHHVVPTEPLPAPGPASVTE
How it was run: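 Radiometric FlashPlate assay tracking transfer of the 3H-methyl group from SAM (1 μM) to biotinylated H4 (1–15) peptide by human PRMT5/MEP50 (5 nM). Compounds were preincubated with enzyme and substrate for 20 min at rt. They were tested at 10 concentrations in threefold serial dilution from 5 μM, in duplicate. IC50 is reported as mean ± SD.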

[4] = target: T1, von Hippel-Lindau disease tumor suppressor/Protein arginine N-methyltransferase 5; experiment: Induction of VHL-mediated PRMT5 degradation in human MCF7 cells at 5 uM incubated for 6 days by Western blot analysis; assay type: cell-based; conditions: time 6.0 day; how it was run: as §1
Target sequence in this assay (O14744 whole entry, looked up): as the sequence (O14744 whole entry, looked up) above
Target sequence in this assay (P40337 whole entry, looked up): as the sequence (P40337 whole entry, looked up) above

[5] = target: T1, von Hippel-Lindau disease tumor suppressor/Protein arginine N-methyltransferase 5; experiment: Induction of VHL-mediated PRMT5 degradation in human A549 cells at 5 uM incubated for 6 days by Western blot analysis; assay type: cell-based; conditions: time 6.0 day
How it was run: (§3)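 HeLa, A549, A172 and Jurkat cells exposed to 5 μM for 6 d. Lysis in RIPA buffer with protease inhibitors, then SDS-PAGE, PVDF transfer and immunoblot for PRMT5 with β-actin loading control, ECL detection. Representative of two independent experiments.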
Target sequence in this assay (O14744 whole entry, looked up): as the sequence (O14744 whole entry, looked up) above
Target sequence in this assay (P40337 whole entry, looked up): as the sequence (P40337 whole entry, looked up) above

[6] = target: T1, von Hippel-Lindau disease tumor suppressor/Protein arginine N-methyltransferase 5; experiment: Induction of VHL-mediated PRMT5 degradation in human MCF7 cells assessed as recovery of PRMT5 level at 5 uM incubated for 6 days followed by compound wash out and measured up to 48 hrs by Western blot analysis; assay type: cell-based; conditions: time 6.0 day
How it was run: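 Washout: MCF-7 cells treated 6 d with 5 μM, compound removed, and PRMT5 immunoblotted at 0, 12, 24 and 48 h after washout.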
Target sequence in this assay (O14744 whole entry, looked up): as the sequence (O14744 whole entry, looked up) above
Target sequence in this assay (P40337 whole entry, looked up): as the sequence (P40337 whole entry, looked up) above

[7] = tested on: MCF7; experiment: Antiproliferative activity against human MCF7 cells incubated for 6 days by CellTiter-Glo assay; assay type: functional, cell-based; conditions: dose microM 0.1-10, time 6.0 day; how it was run: as §2
[8] = target: T1, von Hippel-Lindau disease tumor suppressor/Protein arginine N-methyltransferase 5; experiment: Induction of VHL-mediated PRMT5 degradation in human MCF7 cells at 5 uM supplemented with fresh medium containing compound every 2 days for 5 days by LC-MS based LFQ global proteomics analysis; assay type: cell-based; conditions: time 5.0 day
How it was run: (§4)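 MCF-7 cells given 5 μM compound or DMSO for 5 d, with fresh medium plus compound every 48 h; two biological replicates. Lysis in 8 M urea/50 mM Tris pH 8.0, DTT reduction, iodoacetamide alkylation, overnight trypsin digestion. Peptides run on nanoLC-Q-Exactive HF-X, 130 min gradient. Label-free quantitation; fold changes tested by two-sample t test.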
Target sequence in this assay (O14744 whole entry, looked up): as the sequence (O14744 whole entry, looked up) above
Target sequence in this assay (P40337 whole entry, looked up): as the sequence (P40337 whole entry, looked up) above

[9] = tested on: A 172; experiment: Antiproliferative activity against human A172 cells assessed as reduction in cell viability supplemented with fresh medium containing compound every other day for 6 days by CellTiter-Glo assay; assay type: functional, cell-based; conditions: dose microM 0.1-10, time 6.0 day
How it was run: (§5)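 HeLa, A549 and A172 grown in DMEM + 10% FBS; Jurkat in RPMI 1640 + 10% FBS; all at 37 °C, 5% CO2. Cells seeded, then treated 6 d with test agent, medium plus compound renewed every other day. Viability read by CellTiter-Glo and normalized to DMSO-treated cells; mean ± SD, n = 3.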

[10] = Plasma concentration in Swiss albino mouse at 150 mg/kg, ip administered as single dose measured at 2 hrs post dose by LC-MS/MS method; assay type: ADME, organism-based
How it was run: (§6)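 Male Swiss albino mice received one 150 mg/kg IP dose in normal saline. Blood drawn under light isoflurane at 0.25, 0.5, 1, 2, 6 and 12 h, three mice per time point. Plasma acetonitrile-precipitated and quantified by LC-MS/MS (LLOQ 9.25 ng/mL); clinical signs observed.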

[11] = target: T1, von Hippel-Lindau disease tumor suppressor/Protein arginine N-methyltransferase 5; experiment: Induction of VHL-mediated PRMT5 degradation in human MCF7 cells assessed as PRMT5 level at 5 uM incubated for 7 days in presence of neddylation inhibitor MLN4924 by Western blot analysis relative to control; assay type: cell-based; conditions: time 7.0 day
Target sequence in this assay (O14744 whole entry, looked up): as the sequence (O14744 whole entry, looked up) above
Target sequence in this assay (P40337 whole entry, looked up): as the sequence (P40337 whole entry, looked up) above

[12] = target: T1, von Hippel-Lindau disease tumor suppressor/Protein arginine N-methyltransferase 5; experiment: Induction of VHL-mediated PRMT5 degradation in human MCF7 cells assessed as PRMT5 level at 5 uM incubated for 7 days in presence of proteasome inhibitor MG-132 by Western blot analysis relative to control; assay type: cell-based; conditions: time 7.0 day
[13] = target: von Hippel-Lindau disease tumor suppressor/Methylosome protein WDR77 (Homo sapiens) (UniProt Q9BQA1+P40337); experiment: Induction of VHL-mediated WDR77 degradation in human MCF7 cells at 5 uM supplemented with fresh medium containing compound every 2 days for 5 days by LC-MS based LFQ global proteomics analysis; assay type: cell-based; conditions: time 5.0 day; how it was run: as §4
von Hippel-Lindau disease tumor suppressor/Methylosome protein WDR77 (Homo sapiens), sequence (P40337 whole entry, looked up): as above
von Hippel-Lindau disease tumor suppressor/Methylosome protein WDR77 (Homo sapiens), sequence (Q9BQA1 whole entry, looked up): as the sequence (Q9BQA1 whole entry, further chain) above

[14] = tested on: A549; experiment: Antiproliferative activity against human A549 cells assessed as reduction in cell viability supplemented with fresh medium containing compound every other day for 6 days by CellTiter-Glo assay; assay type: functional, cell-based; conditions: dose microM 0.1-10, time 6.0 day; how it was run: as §5
[15] = Toxicity in Swiss albino mouse assessed as effect on clinical signs at 150 mg/kg, ip; assay type: organism-based; conditions: in vivo; how it was run: as §6
[16] = tested on: HeLa; experiment: Antiproliferative activity against human HeLa cells assessed as reduction in cell viability supplemented with fresh medium containing compound every other day for 6 days by CellTiter-Glo assay; assay type: functional, cell-based; conditions: dose microM 0.1-10, time 6.0 day; how it was run: as §5
[17] = Plasma concentration in Swiss albino mouse at 150 mg/kg, ip administered as single dose measured after 12 hrs post dose by LC-MS/MS method; assay type: ADME, organism-based; how it was run: as §6
[18] = target: T1, von Hippel-Lindau disease tumor suppressor/Protein arginine N-methyltransferase 5; experiment: Induction of VHL-mediated PRMT5 degradation in human MCF7 cells assessed as PRMT5 level at 5 uM incubated for 7 days by Western blot analysis relative to control; assay type: cell-based; conditions: time 7.0 day
[19] = target: T1, von Hippel-Lindau disease tumor suppressor/Protein arginine N-methyltransferase 5; experiment: Induction of VHL-mediated PRMT5 degradation in human HeLa cells at 5 uM incubated for 6 days by Western blot analysis; assay type: cell-based; conditions: time 6.0 day; how it was run: as §3
[20] = target: T1, von Hippel-Lindau disease tumor suppressor/Protein arginine N-methyltransferase 5; experiment: Induction of VHL-mediated PRMT5 degradation in human MCF7 cells assessed as PRMT5 level at 5 uM incubated for 7 days in presence of VH-298 by Western blot analysis relative to control; assay type: cell-based; conditions: time 7.0 day
[21] = tested on: Jurkat; experiment: Antiproliferative activity against human Jurkat cells assessed as reduction in cell viability supplemented with fresh medium containing compound every other day for 6 days by CellTiter-Glo assay; assay type: functional, cell-based; conditions: dose microM 0.1-10, time 6.0 day; how it was run: as §5
[22] = target: T1, von Hippel-Lindau disease tumor suppressor/Protein arginine N-methyltransferase 5; experiment: Induction of VHL-mediated PRMT5 degradation in human MCF7 cells incubated for 6 days by Western blot analysis; assay type: cell-based; how it was run: as §1
[23] = target: T1, von Hippel-Lindau disease tumor suppressor/Protein arginine N-methyltransferase 5; experiment: Induction of VHL-mediated PRMT5 degradation in human MCF7 cells assessed as PRMT5 level at 5 uM incubated for 7 days in presence of EPZ015666 by Western blot analysis relative to control; assay type: cell-based; conditions: time 7.0 day
[24] = target: T1, von Hippel-Lindau disease tumor suppressor/Protein arginine N-methyltransferase 5; experiment: Induction of VHL-mediated PRMT5 degradation in human MCF7 cells incubated for 6 days by Western blot analysis relative to control; assay type: cell-based; conditions: time 6.0 day; how it was run: as §1
[25] = target: T1, von Hippel-Lindau disease tumor suppressor/Protein arginine N-methyltransferase 5; experiment: Induction of VHL-mediated PRMT5 degradation in human A172 cells at 5 uM incubated for 6 days by Western blot analysis; assay type: cell-based; conditions: A 172, time 6.0 day; how it was run: as §3
[26] = target: T1, von Hippel-Lindau disease tumor suppressor/Protein arginine N-methyltransferase 5; experiment: Induction of VHL-mediated PRMT5 degradation in human MCF7 cells assessed as reduction in SDMA level incubated for 6 days by Western blot analysis; assay type: cell-based; conditions: dose microM 0.1-3, time 6.0 day
How it was run: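 SDMA read-out: MCF-7 cells given 0.1, 0.3, 1 or 3.0 μM for 6 d; global symmetric dimethylarginine detected on western blot with anti-SDMA antibody.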

[27] = target: von Hippel-Lindau disease tumor suppressor/Agrin (Homo sapiens) (UniProt P40337+O00468); experiment: Induction of VHL-mediated AGRN degradation in human MCF7 cells at 5 uM supplemented with fresh medium containing compound every 2 days for 5 days by LC-MS based LFQ global proteomics analysis; assay type: cell-based; conditions: time 5.0 day; how it was run: as §4
von Hippel-Lindau disease tumor suppressor/Agrin (Homo sapiens), sequence (O00468 whole entry, looked up): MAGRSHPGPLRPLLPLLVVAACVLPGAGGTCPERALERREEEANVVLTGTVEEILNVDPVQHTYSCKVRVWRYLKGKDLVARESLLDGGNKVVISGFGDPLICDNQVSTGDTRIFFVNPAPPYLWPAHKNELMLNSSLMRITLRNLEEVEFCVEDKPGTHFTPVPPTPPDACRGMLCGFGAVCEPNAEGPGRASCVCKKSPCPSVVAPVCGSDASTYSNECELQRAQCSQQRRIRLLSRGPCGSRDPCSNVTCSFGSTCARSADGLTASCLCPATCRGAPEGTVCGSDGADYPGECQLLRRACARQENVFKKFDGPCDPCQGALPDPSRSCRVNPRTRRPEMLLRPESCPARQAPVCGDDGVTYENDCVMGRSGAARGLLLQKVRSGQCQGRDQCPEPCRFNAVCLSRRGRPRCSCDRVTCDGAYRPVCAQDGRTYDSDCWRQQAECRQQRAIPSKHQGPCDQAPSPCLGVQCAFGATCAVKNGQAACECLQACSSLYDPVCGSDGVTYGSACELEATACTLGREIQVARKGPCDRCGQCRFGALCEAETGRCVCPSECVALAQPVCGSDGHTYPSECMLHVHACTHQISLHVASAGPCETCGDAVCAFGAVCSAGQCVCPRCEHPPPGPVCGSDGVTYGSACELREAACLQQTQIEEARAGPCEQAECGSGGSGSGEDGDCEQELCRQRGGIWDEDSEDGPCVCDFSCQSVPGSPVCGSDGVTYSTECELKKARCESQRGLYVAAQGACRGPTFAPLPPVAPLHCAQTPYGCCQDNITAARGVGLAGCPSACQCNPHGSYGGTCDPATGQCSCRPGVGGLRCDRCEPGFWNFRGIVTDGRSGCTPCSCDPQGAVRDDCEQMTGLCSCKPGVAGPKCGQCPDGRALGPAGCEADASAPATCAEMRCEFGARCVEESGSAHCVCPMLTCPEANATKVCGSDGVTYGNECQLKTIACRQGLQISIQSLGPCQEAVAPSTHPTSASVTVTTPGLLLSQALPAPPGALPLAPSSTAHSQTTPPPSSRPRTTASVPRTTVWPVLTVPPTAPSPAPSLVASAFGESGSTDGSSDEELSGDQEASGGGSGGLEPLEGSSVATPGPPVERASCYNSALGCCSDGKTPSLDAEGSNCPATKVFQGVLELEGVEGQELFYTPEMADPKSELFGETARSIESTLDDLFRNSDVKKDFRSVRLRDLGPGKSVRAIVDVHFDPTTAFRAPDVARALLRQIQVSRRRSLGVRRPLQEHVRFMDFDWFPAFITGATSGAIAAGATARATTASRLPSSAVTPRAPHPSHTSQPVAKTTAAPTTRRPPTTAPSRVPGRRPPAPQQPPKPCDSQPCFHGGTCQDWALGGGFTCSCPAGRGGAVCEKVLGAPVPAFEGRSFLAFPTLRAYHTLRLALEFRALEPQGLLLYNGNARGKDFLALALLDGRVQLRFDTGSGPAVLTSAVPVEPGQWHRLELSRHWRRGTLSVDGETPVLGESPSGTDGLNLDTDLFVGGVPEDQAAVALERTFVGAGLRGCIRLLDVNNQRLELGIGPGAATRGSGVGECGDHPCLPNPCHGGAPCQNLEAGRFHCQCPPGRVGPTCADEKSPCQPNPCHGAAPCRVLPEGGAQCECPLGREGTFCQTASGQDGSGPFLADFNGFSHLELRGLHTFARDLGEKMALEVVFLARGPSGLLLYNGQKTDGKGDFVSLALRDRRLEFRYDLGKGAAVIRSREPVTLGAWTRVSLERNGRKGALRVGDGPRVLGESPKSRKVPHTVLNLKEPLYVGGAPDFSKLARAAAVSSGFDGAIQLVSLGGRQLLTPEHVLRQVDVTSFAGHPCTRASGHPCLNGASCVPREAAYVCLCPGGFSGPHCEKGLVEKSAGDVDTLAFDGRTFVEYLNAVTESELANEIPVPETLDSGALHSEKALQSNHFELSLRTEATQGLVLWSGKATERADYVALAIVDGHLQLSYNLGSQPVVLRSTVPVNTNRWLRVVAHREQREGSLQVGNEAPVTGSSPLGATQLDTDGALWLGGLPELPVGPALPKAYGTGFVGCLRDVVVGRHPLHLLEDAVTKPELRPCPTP
von Hippel-Lindau disease tumor suppressor/Agrin (Homo sapiens), sequence (P40337 whole entry, looked up): as the sequence (P40337 whole entry, looked up) above

[28] = target: T1, von Hippel-Lindau disease tumor suppressor/Protein arginine N-methyltransferase 5; experiment: Induction of VHL-mediated PRMT5 degradation in human Jurkat cells at 5 uM incubated for 6 days by Western blot analysis; assay type: cell-based; conditions: time 6.0 day; how it was run: as §3

Activity [1]: inactive
Compound: Cc1ncsc1-c1ccc(CNC(=O)[C@@H]2C[C@@H](O)CN2C(=O)[C@@H](NC(=O)CCOCCOCCOCCC(=O)N2CC(Nc3cc(C(=O)NC[C@H](O)CN4CCc5ccccc5C4)ncn3)C2)C(C)(C)C)cc1

Activity [1]: inactive
Compound: Cc1ncsc1-c1ccc(CNC(=O)[C@@H]2C[C@@H](O)CN2C(=O)[C@@H](NC(=O)COCC(=O)N2CC(Nc3cc(C(=O)NC[C@H](O)CN4CCc5ccccc5C4)ncn3)C2)C(C)(C)C)cc1

Compound: Cc1ncsc1-c1ccc([C@H](C)NC(=O)[C@H]2C[C@H](O)CN2C(=O)[C@@H](NC(=O)COCCOCCOCCOCCOCC(=O)N2CC(Nc3cc(C(=O)NC[C@H](O)CN4CCc5ccccc5C4)ncn3)C2)C(C)(C)C)cc1
Activity [2]: inactive
IC50 [3]: 12 nM
Activity [4]: inactive

Compound: Cc1ncsc1-c1ccc([C@H](C)NC(=O)[C@@H]2C[C@@H](O)CN2C(=O)[C@@H](NC(=O)COCCOCCOCCOCCOCC(=O)N2CC(Nc3cc(C(=O)NC[C@H](O)CN4CCc5ccccc5C4)ncn3)C2)C(C)(C)C)cc1
Activity [5]: Active
Activity [6]: Active
Activity [7]: Dose-dependent effect
Activity [8]: Active
Activity [9]: Dose-dependent effect
IC50 [3]: 18 nM
concentration at 2 h [10]: 14 µM
fold change (FC) [11]: 0.59
fold change (FC) [12]: 0.51
Activity [13]: Active
Activity [14]: Dose-dependent effect
Activity [15]: Non-Toxic
Activity [16]: Dose-dependent effect
concentration at 12 h [17]: > 0.1 µM
fold change (FC) [18]: 0.32
Activity [19]: Active
fold change (FC) [20]: 0.53
Activity [21]: Dose-dependent effect
DC50 [22]: 1100 nM
Activity ([22]; time 6.0 day): Dose-dependent effect
fold change (FC) [23]: 0.61
Emax [24]: 74%
Activity [25]: Active
Activity [26]: Dose-dependent effect
Activity [27]: Active
Activity [28]: Active
